Series [1] can be described thus: in vivo. The following applies: mouse, po, 2.5 mg/kg.
A short description of series [2]: Cmax in liver Por deleted-reductase conditional null mouse at 2.5 mg/kg, po treated 10 days after 40 mg/kg, ip 3-methylcholanthrene administration by liquid chromatography-tandem mass spectrometry. The format is ADME, organism-based. The following applies: in vivo. In outline:
(§1)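 Adult male mice (n = 3): Por lox/lox wild type, or RCN (Por lox/lox plus Cre under CYP1A1 promoter). Pretreated i.p. in corn oil with either 3-MC 40 mg/kg as a single dose, or BNF 80 mg/kg daily for 4 days. After 10 days, oral dosing at 2.5 mg/kg. Serial tail-vein blood was analysed by LC-MS/MS for parent drug; mean ± SD.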

Series [3] is described as follows: Clearance in Por lox/lox wild type mouse at 2.5 mg/kg, po treated 10 days after 80 mg/kg, ip beta-naphthoflavone administration by liquid chromatography-tandem mass spectrometry. In kind it is ADME, organism-based. Conditions: in vivo. In outline:
as §1

Series [4] is described as follows: Cmax in liver and gut Por deleted-reductase conditional null mouse at 2.5 mg/kg, po treated 10 days after 80 mg/kg, ip beta-naphthoflavone administration by liquid chromatography-tandem mass spectrometry. The format is ADME, organism-based. Conditions: in vivo. In outline: as §1
A short description of series [5]: in vivo. The following applies: mouse, po, 2.5 mg/kg. The source holds these as a separate data set.
Series [6] can be described thus: AUC (0 to last) in liver and gut Por deleted-reductase conditional null mouse at 2.5 mg/kg, po treated 10 days after 80 mg/kg, ip beta-naphthoflavone administration by liquid chromatography-tandem mass spectrometry. The format is ADME, organism-based. Conditions: in vivo. An outline of the steps:
as §1

Series [7] is described as follows: Cmax in Por lox/lox wild type mouse at 2.5 mg/kg, po treated 10 days after 80 mg/kg, ip beta-naphthoflavone administration by liquid chromatography-tandem mass spectrometry. In kind it is ADME, organism-based. The following applies: in vivo. In outline:
as §1

Series [8] is described as follows: Clearance in liver Por deleted-reductase conditional null mouse at 2.5 mg/kg, po treated 10 days after 40 mg/kg, ip 3-methylcholanthrene administration by liquid chromatography-tandem mass spectrometry. In kind it is ADME, organism-based. Conditions: in vivo. In outline:
as §1

The next series relates to Mus musculus. As to the kind of experiment: AUC (0 to infinity) in Por lox/lox wild type mouse at 2.5 mg/kg, po treated 10 days after 40 mg/kg, ip 3-methylcholanthrene administration by liquid chromatography-tandem mass spectrometry. In kind it is ADME, organism-based, Plasma. Conditions: in vivo, 240 h. An outline of the steps:
as §1

Series [9] can be described thus: Clearance in liver and gut Por deleted-reductase conditional null mouse at 2.5 mg/kg, po treated 10 days after 80 mg/kg, ip beta-naphthoflavone administration by liquid chromatography-tandem mass spectrometry. The format is ADME, organism-based. Conditions: in vivo. In outline:
as §1

A short description of series [10]: AUC (0 to last) in Por lox/lox wild type mouse at 2.5 mg/kg, po treated 10 days after 40 mg/kg, ip 3-methylcholanthrene administration by liquid chromatography-tandem mass spectrometry. The following applies: plasma. In kind it is ADME, organism-based. In outline: as §1
Series [11] is described as follows: AUC (0 to last) in liver Por deleted-reductase conditional null mouse at 2.5 mg/kg, po treated 10 days after 40 mg/kg, ip 3-methylcholanthrene administration by liquid chromatography-tandem mass spectrometry. The format is ADME, organism-based. The following applies: in vivo. In outline:
as §1

Series [12] in a line: AUC (0 to last) in Por lox/lox wild type mouse at 2.5 mg/kg, po treated 10 days after 80 mg/kg, ip beta-naphthoflavone administration by liquid chromatography-tandem mass spectrometry. In kind it is ADME, organism-based. The following applies: plasma. An outline of the steps: as §1
Series [13] is described as follows: Cmax in Por lox/lox wild type mouse at 2.5 mg/kg, po treated 10 days after 40 mg/kg, ip 3-methylcholanthrene administration by liquid chromatography-tandem mass spectrometry. In kind it is ADME, organism-based. The following applies: in vivo. An outline of the steps:
as §1

The nature of series [14]: AUC (0 to infinity) in liver Por deleted-reductase conditional null mouse at 2.5 mg/kg, po treated 10 days after 40 mg/kg, ip 3-methylcholanthrene administration by liquid chromatography-tandem mass spectrometry. The format is ADME, organism-based. Conditions: in vivo. In outline:
as §1

Series [15] in a line: AUC (0 to infinity) in liver and gut Por deleted-reductase conditional null mouse at 2.5 mg/kg, po treated 10 days after 80 mg/kg, ip beta-naphthoflavone administration by liquid chromatography-tandem mass spectrometry. In kind it is ADME, organism-based. The following applies: in vivo. An outline of the steps:
as §1

Series [16] is described as follows: in vivo. Conditions: mouse, po, 2.5 mg/kg. This is another data set of the same source.
A short description of series [17]: AUC (0 to infinity) in Por lox/lox wild type mouse at 2.5 mg/kg, po treated 10 days after 80 mg/kg, ip beta-naphthoflavone administration by liquid chromatography-tandem mass spectrometry. In kind it is ADME, organism-based. Conditions: plasma. In outline: as §1
Series [18] in a line: in vivo. Conditions: mouse, po, 2.5 mg/kg. The source holds these as a separate data set.

What is called half-life is the time needed for the level to fall by half in the phase considered. Low values mean rapid decline, high ones slow decline. In general, Cmax refers to the maximum level reached in the sampled fluid or tissue. What is called CL/F is the apparent clearance, not corrected for the fraction that reaches the circulation. One may read the AUC(0-t) as exposure summed from dosing to a finite time, without extrapolation to infinity. Higher therefore signals more exposure. A word on the AUC: it is the area under the concentration-time curve, a measure of exposure. The low end stands for low exposure, the high end for high exposure. As usually defined, the AUC(0-inf) is the area under the concentration-time curve extrapolated to infinity.

Structures are written as SMILES.

Turning to `Cc1ncc2n1-c1ccc(Cl)cc1C(c1ccccc1F)=NC2` [MIDAZOLAM], the half-life at 240 h was 1.92 h in “in vivo [1]”, 1.13 h in the series “in vivo [5]”, 2.13 h in the series “in vivo [16]” and 1.9 h in the series “in vivo [18]”. The highest concentration (Cmax) in series [2] is 900 ng/mL; in [4], 2300 ng/mL; in series [7] it was 140 ng/mL; in [13], 110 ng/mL. The CL/F worked out at 180 mL/min/kg in series [3], 26.8 mL/min/kg in [8] and 9.3 mL/min/kg in [9]. In addition, the AUC(0-t) at 240 h in series [6] is 5520 ng·h/mL; in series [10], 125 ng·h/mL; in [11], 2100 ng·h/mL; in series [12] it was 228 ng·h/mL. The compound also had an AUC in the series with Mus musculus of 8.7 µg·min/mL. Besides, the total exposure AUC(0-inf) in series [14] is 2250 ng·h/mL; in [15], 5830 ng·h/mL; in series [17], 278 ng·h/mL.

These data come from ChEMBL document CHEMBL3526021, “NADPH-cytochrome P450 oxidoreductase: roles in physiology, pharmacology, and toxicology” (Drug Metab Dispos, 2013).
